Laboratory results as given in ChEMBL document CHEMBL4513216, “Probing the Open Global Health Chemical Diversity Library for Multistage-Active Starting Points for Next-Generation Antimalarials” (ACS Infect Dis, 2020).

Experiment: Toxicity liver stage against HepG2, at 10uM
Type: cell-based
Set-up: test concentration 10 uM, cell line HepG2-A16-CD81EGFP
Conditions: human, HepG2-A16-CD81EGFP cells; read-out: INHIBITION
Procedure, shortened: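 Uninfected HepG2-A16-CD81EGFP cells, 3 × 10^3 per well, 1536-well, plated on prespotted compound at 10 μM final, parasite-free screening media added to match infected plates; puromycin 10 μM positive, DMSO 0.5% negative; run in parallel with 48 h PbLuc assay at 37 °C, 5% CO2; viability by CellTiter-Glo luminescence, normalized to controls.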

SMILES | cytotoxicity at 10 µM [%]
CN1C(=O)C2(CC(=O)Nc3[nH]ncc32)c2cc(Cl)ccc21 (centres undefined) | -1.89
COCCn1cnc2ccc(NC(=O)CCCn3cccn3)cc2c1=O | 6.43
COC1CCN(C(=O)Cn2ccc3ccccc32)CC1 | -12.7
O=S(=O)(c1cc(F)cc(F)c1)N1CCC(Oc2ccc(Cl)cn2)CC1 | -4.63
CCC(CNC(=O)OC)(OC)c1ccccc1 (centres undefined) | 1.37
CN1CC[C@@H]2[C@@H]1CCN2Cc1ccc2c(c1)OCO2 | 3.11
CN1CC2(CCCCN2C(=O)c2ccsc2)CC1=O (centres undefined) | 2.73
N#CCC(=O)NCc1nnc2n1CCN(Cc1nccs1)C2 | -149
O=C(NCCc1ccncc1)[C@H]1CC[C@@H]2[C@@H](CCN2C2CCC2)O1 | -2.3
Cn1nnc2c1C(COCC1CC1)CN(C(=O)Cc1ccccn1)C2 (centres undefined) | 13.5
CCCc1nnc2sc(-c3cc(C(C)C)n[nH]3)nn12 | 17.7
COc1ccc(NC(=O)c2cnc(N(C)C3CCCCC3)nc2N)cc1 | -3.64
Cc1ccccc1N1CC2(CCN(S(=O)(=O)c3cccs3)C2)CC1=O (centres undefined) | 14.1
Cn1cnc2c1C(COCc1cccnc1)N(Cc1ccccn1)CC2 (centres undefined) | -13.3
O=C(CCC(=O)NCc1cccc(Br)c1)NCCN1CCCC1 | 10
CCN(c1ccccc1C(=O)O)S(=O)(=O)c1cccc2cccnc12 | 1.28
Cc1nc(N2CCN(C(=O)C3CCCC3)CC2)c2c(n1)c(C)nn2C | 6.97
CCn1cc(CN(C)S(=O)(=O)c2ccccc2)cn1 | 11.9
Cc1ccc(CNC(=O)c2cc(C)n(C)n2)o1 | 0.25
Cc1c(Cl)cccc1N1CC(c2nnc(N)s2)CC1=O (centres undefined) | 7.38
Cc1nn(C)c(C)c1NC(=O)CCn1ncc2ccccc21 | 10.8
COc1ccc(C2=NOC(CO)C2)cc1 (centres undefined) | 11.2

SMILES | cytotoxicity at 10 µM [%]
COc1ccc(NC(=O)c2cnc(C3CCN(C)CC3)nc2C)cc1 | -1.46
COCC(=O)N1CCN(C)CC(Cc2cc(N(C)C)ncn2)C1 (centres undefined) | -1.79
CC(=O)N1CCCCC[C@@H]2[C@@H]1[C@H](c1cccc(F)c1)CN2C(=O)C1CC1 | 6.75
COc1ccccc1C1(O)CCCN(C(=O)c2csc(C(C)=O)c2)C1 (centres undefined) | -1.41
COc1cccc(CCC2CCCCN2)c1 (centres undefined) | -1.73
Cc1cc(-c2cnc(N3CCNC(=O)C3)nc2-c2ccc(C)o2)on1 | -5.77
CNC(=O)COC(=O)c1ccn(-c2ccc(Cl)c(Cl)c2)n1 | 20.9
Cc1csc(CN(C)S(=O)(=O)c2ccc(C)c(N(C)C)c2)n1 | 13.7
CC(=O)N1CCN(C(=O)c2ccc(-c3cccc(C)c3)[nH]c2=O)CC1 | 3.64
CC(C)c1cc(NC(=O)CNC2CCc3nc(C(C)C)nn3C2)on1 (centres undefined) | 0.246
O=S(=O)(CCc1ccccc1Cl)CC(O)CO (centres undefined) | 10.7
CS(=O)(=O)CCC(=O)N1CCC(c2cccc(F)c2)C1 (centres undefined) | 3.71
COC(C)c1noc(CN(C)c2ncc(Br)cn2)n1 (centres undefined) | -1.26
Cc1cc(NC(=O)CN2CCc3c(nc(C(C)C)n3C)C2)n(C)n1 | -4.94
Cc1c(C2CC2)n[nH]c1NC(=O)C1CCCN(C(=O)NCC(C)C)C1 (centres undefined) | 13.9
CCc1ocnc1C(=O)Nc1ccc2ccn(CCN(C)C)c2c1 | 4.81
CC(=O)N1CCC(CCNC(C)Cc2ccc(F)cc2)CC1 (centres undefined) | -11.4
Cc1n[nH]c(C)c1NC(=O)NCc1cc[nH]n1 | -5.18
CNc1cc2c(nn1)CCN(C(=O)c1ccc(-n3cccn3)nc1)C2 | -4.78
O=C(c1ccc2c(c1)[nH]c(=O)n2C1CCCC1)N1CCCSCC1 | -41.2
CCN1CCN(c2ccc(NC(=O)CC(C)C)c(C)c2)CC1 | -8.87
CCN(CC)C(=O)CCNc1cncc(-n2nc(C)cc2C)n1 | 2.41

SMILES | cytotoxicity at 10 µM [%]
Cc1ccc(N2CCc3ncnc(C)c3CC2)nn1 | -93.6
CO[C@H]1CO[C@@]2(CCCN(C(=O)N(C)C)C2)C1 | -97.4
Cn1cnc2c(-c3cccnc3)nc(C3CCN(S(C)(=O)=O)CC3)cc21 | -118
c1cncc(CN2CCn3cc(CN4CCCCC4)nc3C2)c1 | -102
Cc1ccc(N2C[C@H]3OCC[C@H]3[C@H](C(=O)NC3CCCC3)C2)nn1 | -75.6
Cc1cnc(C(=O)N2C[C@@H](NS(C)(=O)=O)[C@@H]3OCCC[C@@H]32)cn1 | -89.7
CS(=O)(=O)NCc1ncn2c1CN(C(=O)C1CCCCC1)CCC2 | -71.2
Cc1cc(C(=O)N2CCc3ncc(CN4CCOCC4)n3CC2)no1 | 3.76
CCOCCn1nc(C)cc1C(=O)N(C)Cc1cccc2ncccc12 | 4.2
CCc1noc(CNc2nc(-c3cccnc3)nc3c2CCNCC3)n1 | 0.562
Cc1ccc(CN(C)Cc2cnc(N3CCOCC3)s2)o1 | -8.46
O=C(c1ccc(-n2cccn2)cc1Cl)N1CCCC(O)(CO)C1 (centres undefined) | -0.226
Cc1cc(=O)c(C(=O)N2CCC(C(O)Cc3ccccc3)CC2)c(C)[nH]1 (centres undefined) | 12.2
CC1=CC[C@@H]2CN(C(=O)c3ccc(-c4nnn(C)n4)cc3)C[C@@H]2C1 | 7.16
COCc1noc(-c2ccc(N3CCCCC3CCCO)nc2)n1 (centres undefined) | -3.31
CC(C)OC(=O)N1CCC(Cc2ccc(C(=O)O)cc2)C1 (centres undefined) | 3.38
CN1CCCC2(CCN(c3cc(C(F)(F)F)nc(N(C)C)n3)C2)C1=O (centres undefined) | 13.1
Cc1nc(C(C)C)ncc1C(=O)N1CCC(c2ccccc2C(=O)O)C1 (centres undefined) | 1.93
CCCn1nccc1C(=O)N1CCCC(C(=O)CCc2ccccc2)C1 (centres undefined) | -1.08
CC[C@@]1(O)CCN(C(=O)CCSCc2ccc(F)cc2)C[C@H]1O | 0.264
Cc1cc(NC(C)c2nncn2C2CCCC2)n2nc(C)cc2n1 (centres undefined) | 5.99
O=C(Nc1ccc(F)c(F)c1)N1CCC2(CCC(=O)N(C3CC3)C2)CC1 | -0.381

SMILES | cytotoxicity at 10 µM [%]
Cc1ccc(C(=O)N2CCCC(Nc3ccc(F)cc3)C2)cc1 (centres undefined) | -3.53
O=S(=O)(c1ccc(-c2cnco2)cc1)N1CCC2(CCCNC2)C1 (centres undefined) | -27.3
CCn1nc(C)cc1C(=O)N1CCCN(CCCc2ccccc2)CC1 | -1.45
CCn1cncc1Cn1ncc2ccccc2c1=O | 3.7
COCCN1CCCC(O)(CN2CCN(Cc3ccncc3)CC2)C1=O (centres undefined) | -8.24
CN1CCCN(S(=O)(=O)c2cccc(C(=O)N3CCCCCC3)c2)CC1 | -5.9
CCc1nnc(SCC(=O)N2CCc3[nH]nc(C4CCC4)c3C2)o1 | -5.22
Cc1ccccc1CCC1CCCN(Cc2nnc(-c3ccco3)o2)C1 (centres undefined) | -116
CSc1cccc(CNC(=O)[C@H]2CNC[C@H](C(=O)N3CCOCC3)C2)c1 | -1.74
Cc1nc(-c2ccncc2)ncc1C(C)NC(=O)CN1CCCCC1 (centres undefined) | 1.47
CC(=O)NCCCC(=O)N1CCc2[nH]c(-c3ccccc3)nc2C1 | -3.73
Cc1ccc(CN(C)C(=O)c2n[nH]c(N)c2-c2ccccc2)o1 | -4.81
COC(=O)C1Cc2nc[nH]c2CN1Cc1ccc(Sc2ncccn2)o1 (centres undefined) | -3.94
Cn1ccc(C(=O)N2CCC(Cc3cnc4[nH]ccc4c3)CC2)n1 | 8.77
CNc1cncc(C2CCCN2Cc2ccccn2)n1 (centres undefined) | 0.0241
Cc1noc(CN(C)CC(c2cccs2)N2CCOCC2)n1 (centres undefined) | -0.524
Cc1cccc(C(CNC(=O)NCc2cc[nH]n2)N2CCOCC2)c1 (centres undefined) | -9.19
CCn1nc2c(cc1=O)CN(Cc1nc(-c3ccco3)no1)CC2 | -3.34
Cn1cc(C2CCCN2Cc2csc(Cc3ccccc3)n2)cn1 (centres undefined) | -1.19
CCN1CCN(C2CCN(Cc3noc(C4CC4)n3)CC2)C1=O | -8.69
COCC(C)NC(=O)c1cc(C)n(-c2cccc(OC)c2)c1C (centres undefined) | -13.9
c1ccc2cc(OCCCN3CCn4c(nnc4C4CC4)C3)ccc2c1 | -11.3

SMILES | cytotoxicity at 10 µM [%]
Cc1cnn(CC2CCCCN2C(=O)c2ccc3nncn3c2)c1 (centres undefined) | -8.66
Cc1ccccc1OCCN(C)C(=O)NC(C)c1nncn1C (centres undefined) | -12.5
Cc1ccc(-c2nnc(CN3CCc4nn(C)c(=O)cc4C3)o2)cc1 | -23.4
CN(c1cccnn1)C1CCN(C(=O)Cc2c[nH]c3ccccc23)CC1 | -20.1
Cn1cccc1C(=O)Nc1cc(F)ccc1OCC1CCCO1 (centres undefined) | -7.59
CC(=O)NC1CCCN(C(=O)NCc2ccc(-c3ccn[nH]3)cc2)C1 (centres undefined) | -7.84
CN(CC(=O)NC1(C#N)CCCC1)C1CCCN(c2cccnn2)C1 (centres undefined) | -9.75
Cc1ncsc1C(=O)NCc1cccs1 | -1.89
CC(C)c1cc(C(=O)NCCN2CCCS2(=O)=O)n[nH]1 | -9.91
CN(C(=O)NCc1ccncc1)C1CCN(c2ccccc2)C1=O (centres undefined) | -13.5
OC(COc1ccccc1)CN1CCC(c2ccn[nH]2)CC1 (centres undefined) | -3.76
Cc1nc(C)n(CC2CCCN(Cc3nc(C)c(C)o3)C2)n1 (centres undefined) | -2.68
O=C1COC2(CCN(Cc3nccs3)CC2)CN1c1ccccc1 | -114
CN1CCCn2c(nc(CNC(=O)c3ccsc3)cc2=O)C1 | 3.09
COCCNC(=O)C1CN(Cc2cccnc2)Cc2ccnn2C1 (centres undefined) | -76.1
O=C(Cc1ccccn1)N1CC[C@]2(C[C@@H](Oc3ncccc3F)CO2)C1 | -5.79
O=C(NCCc1cccnc1)c1nc2c(s1)CCCN2C(=O)C1CC1 | -91.5
CNC(=O)NCC1CCC2(CCN(C(=O)c3ccccn3)CC2)CO1 (centres undefined) | -102
O=C(c1ccoc1)N1CC[C@@H](N2CCOCC2)[C@@H]1Cc1ccccc1 | -82
CCN1CCc2c(CNC(=O)c3nccn3C)cncc2C1 | -109
CCS(=O)(=O)N1CCC2(CC1)CN(Cc1ccccn1)C(=O)CO2 | 3.01
